# Test results reported in PubChem BioAssay.
# Activity calls are given as the source filed them.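 How the source made its calls, unless noted: active means inhibition at or above 50% at 10 µM; inactive means inhibition below 50%.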
# Experiments:
# [1] = inhibitors of TNFa-induced NFkB p65 translocation, primary screen, imaging, HUVEC, MLSMR starter and 10KST1 sets (AID 438;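 active means inhibition above 20% together with a positive visual image hit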;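 further: compound added about 3h40 before a 20 min TNFalpha stimulation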;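 on inhibition: signal is the nuclear over cytoplasmic p65 intensity ratio per well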); conditions: HUVEC TNFa-induced p65 nuclear translocation; cell count: measured here: nuclei count (cytotoxicity indicator), at 2.08 µM; inhibition: at 2 µM, stronger effect = higher value, 0% TNFa-plus-vehicle, 100% no-TNFa wells
# [2] = inhibitors of mutant huntingtin aggregation, primary screen, imaging, exon1htt(103Q)mCFP cells, high-content imaging (AID 483;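 active means visual image review flags a hit and inhibition of aggregation exceeds 20%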;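 further: compound exposure lasted 3 days before fixation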;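 on nuclei count: percent of the per-plate median nuclei count of sample wells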); conditions: exon1htt(103Q)mCFP cell line, aggregate imaging, at 2 µM; inhibition of aggregation: stronger effect = higher value; nuclei count: measured here: cell count, toxicity
# [3] = inhibitors of E-selectin induction by TNFa, primary screen, imaging, HUVEC, immunofluorescence, MLSMR starter and 10KST1 sets (AID 487;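 active means visually confirmed hit in the image check and inhibition above 20%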;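 on inhibition: signal is fraction of cell area covered by stained E-selectin grains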;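 on nuclei count: 100% = median nuclei count of all wells on the same plate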); conditions: HUVEC TNFalpha-induced E-selectin immunofluorescence imaging, at 2 µM; inhibition: stronger effect = higher value; nuclei count: measured here: cell number, toxicity
# [4] = molecular target: Voltage-gated potassium channel subunit beta-2 (Rattus norvegicus) (UniProt P62483); assay: KvBeta enzyme negative modulators, primary screen, biochemical, NADPH fluorescence (AID 622;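 active means fluorescence slope higher than the sample average by over 3 SD, cut at about -0.22 in these data, passing the limit was not always enough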;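 further: slope of raw intensity against log time taken from 70 to 1610 s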); conditions: recombinant KvBeta, 4-cyanobenzaldehyde reduction, at 10 µM, stronger effect = higher value
# [5] = molecular target: Voltage-gated potassium channel subunit beta-2 (Rattus norvegicus) (UniProt P62483); assay: KvBeta positive modulators, primary screen, biochemical, NADPH fluorescence (AID 623;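 active means NADPH fluorescence slope more negative than the mean of all samples by about 3 SD, 99.7% confidence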;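 further: fluorescence intensity change per second fitted from 20 to 320 s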); conditions: Recombinant KvBeta, NADPH fluorescence decrease slope, 10 min; at 10 µM; stronger effect = lower value
# [6] = molecular target: Muscarinic acetylcholine receptor M4 (Homo sapiens) (UniProt P08173); assay: compounds altering M4/GIRK thallium flux, either direction, primary screen, M4 allosteric agonist project, cell-based, HEK293 M4/GIRK, BTC-AM (AID 625;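 active means fluorescence slope after compound addition differing from the mean of all tested samples at 99.7% confidence, mostly higher but some lower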;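 further: thallium influx through GIRK channels coupled to M4 in HEK293 cells with BTC-AM dye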); conditions: at 10 µM, actives lie on both sides
# Procedure, shortened: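 Material – HEK293 cells with M4 receptor and GIRK channels · Buffer or medium – pH 7.3 thallium assay buffer · Doses – one dose, 10 µM final · Timing – cells overnight at 37 °C, BTC-AM loading 1 h, reads 2 min total · Measured by – kinetic fluorescence with BTC-AM dye · Controls – carbachol and DMSO controls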
# [7] = inhibitors of Sendai virus-induced IRF3 signaling, primary screen, TLR/RLR signaling modifier project, cell-based, Sendai virus stimulus, luciferase, 10K MLSCN set (AID 602276); conditions: HEK293 RL24 IRF3 luciferase reporter, at 10 µM, stronger effect = higher value;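 further: firefly luciferase from ISG56 promoter only with Renilla not read in this screen; 0% = Sendai virus plus DMSO and 100% = medium plus DMSO without virus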
# [8] = inhibitors of poly I:C-induced TLR3 signaling, primary screen, cell-based, poly I:C stimulus, luciferase, 10K MLSCN set (AID 602277;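 active means inhibition of the reporter signal at or above 50%; inactive means inhibition below 50%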); conditions: HEK293-TLR3 RL24 IRF3 luciferase reporter, at 10 µM, stronger effect = higher value
# Chain of Muscarinic acetylcholine receptor M4 (Homo sapiens) (P08173 whole entry, looked up): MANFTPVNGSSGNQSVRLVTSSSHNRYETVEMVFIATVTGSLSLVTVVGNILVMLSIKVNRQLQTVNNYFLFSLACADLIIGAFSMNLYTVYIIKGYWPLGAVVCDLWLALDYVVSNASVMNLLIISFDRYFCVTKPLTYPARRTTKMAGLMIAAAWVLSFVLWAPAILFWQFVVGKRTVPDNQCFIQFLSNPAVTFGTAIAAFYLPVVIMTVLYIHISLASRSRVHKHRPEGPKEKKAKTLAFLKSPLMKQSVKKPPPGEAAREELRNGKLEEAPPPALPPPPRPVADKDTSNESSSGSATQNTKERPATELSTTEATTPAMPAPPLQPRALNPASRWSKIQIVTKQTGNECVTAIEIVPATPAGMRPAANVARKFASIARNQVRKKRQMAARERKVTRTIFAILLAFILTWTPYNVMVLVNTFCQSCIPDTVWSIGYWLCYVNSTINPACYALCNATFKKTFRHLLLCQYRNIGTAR
# Chain of Voltage-gated potassium channel subunit beta-2 (Rattus norvegicus) (P62483 whole entry, looked up): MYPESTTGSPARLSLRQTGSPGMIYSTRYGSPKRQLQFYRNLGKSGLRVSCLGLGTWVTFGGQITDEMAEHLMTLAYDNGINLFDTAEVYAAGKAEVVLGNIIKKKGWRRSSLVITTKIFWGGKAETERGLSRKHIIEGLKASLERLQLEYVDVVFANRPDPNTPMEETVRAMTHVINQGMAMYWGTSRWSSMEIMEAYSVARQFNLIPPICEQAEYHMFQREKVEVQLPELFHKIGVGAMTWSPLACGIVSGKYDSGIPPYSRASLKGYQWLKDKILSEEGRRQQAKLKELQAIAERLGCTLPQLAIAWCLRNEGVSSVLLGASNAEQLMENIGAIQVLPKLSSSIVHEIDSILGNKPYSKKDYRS
Compound,cell count [1],inhibition [1],inhibition of aggregation [2],nuclei count [2],inhibition [3],nuclei count [3],fluorescence slope [4],NADPH fluorescence slope [5],fluorescence slope [6],inhibition [7],inhibition [8]
COc1ccc(CC(=O)OCc2nnc(C3COc4ccccc4O3)o2)cc1OC (centres undefined),440,-1.1% (inactive),-0.3% (inactive),91.8%,-48% (inactive),85.8%,-0.405 (inactive),1.8e-05 (inactive),0.00765 (inactive),7.17% (inactive),9.19% (inactive)
CC(C)c1ccc(NC(=O)C2CC(=O)N(C(C)C)C2)cc1 (centres undefined),232,-2.3% (inactive),21% (inactive),81.7%,-44.3% (inactive),108%,-0.558 (inactive),-6.2e-05 (inactive),0.0102 (inactive),12.8% (inactive),-37.1% (inactive)
CCOc1ccc(C(=O)Cc2ccc3oc(C(=O)O)cc3c2)c(O)c1,580,10.2% (inactive),4.1% (inactive),63.8%,-3.3% (inactive),97.5%,-0.522 (inactive),-4.9e-05 (inactive),0.00668 (inactive),16.4% (inactive),22.3% (inactive)
CN(C)c1ccc(CNC2CC(C)(C)NC(C)(C)C2)cc1,334,2.4% (inactive),-12.5% (inactive),106%,20.8% (inactive),91.1%,-0.584 (inactive),-4.8e-05 (inactive),0.00412 (inactive),-0.582% (inactive),16.7% (inactive)
CCOc1ccccc1CN1C(=O)c2ccccc2C1C(=O)NCC1CCCO1 (centres undefined),350,7.9% (inactive),6.8% (inactive),107%,-214% (inactive),114%,-0.585 (inactive),2.5e-05 (inactive),0.00509 (inactive),7.6% (inactive),5.52% (inactive)
CC(C)=CCCC(C)NC(=O)NC1CCCCC1 (centres undefined),227,-9.6% (inactive),-23.2% (inactive),91.1%,-50.8% (inactive),87%,-0.546 (inactive),-2.7e-05 (inactive),0.00495 (inactive),-0.0287% (inactive),-0.553% (inactive)
CN(Cc1ccccc1)Cc1nc2c([nH]1)c(=O)[nH]c(=O)n2C,276,12.9% (inactive),-1.6% (inactive),96%,69.5% (active),91.4%,-0.371 (inactive),-0.000115 (inactive),0.0061 (inactive),7.51% (inactive),14.7% (inactive)
CCNC(=O)COc1ccc(Br)cc1Cl,302,0% (inactive),-7.5% (inactive),93.8%,0.5% (inactive),109%,-0.547 (inactive),2.4e-05 (inactive),0.00609 (inactive),-12.6% (inactive),-57.4% (inactive)
Cc1ccc(NC(=O)Nc2ccc3c(c2)N(C)C(=O)CS3)nc1,562,-6.9% (inactive),-30.5% (inactive),123%,-45% (inactive),116%,-0.395 (inactive),6.1e-05 (inactive),0.00547 (inactive),7.37% (inactive),0.72% (inactive)
COc1ccc2c(C(=O)CN(C)C3CCCCC3)c[nH]c2c1,533,-0.9% (inactive),-4.4% (inactive),82.5%,-20.8% (inactive),96.7%,-0.561 (inactive),-2.1e-05 (inactive),0.0054 (inactive),20.8% (inactive),39.7% (inactive)
CCN1C(=O)/C(=C/N2CCc3ccccc32)SC1=S,382,1.8% (inactive),-22.3% (inactive),117%,-1.2% (inactive),100%,-0.403 (inactive),-2.8e-05 (inactive),0.00654 (inactive),-26.3% (inactive),-99.1% (inactive)
COc1ccc(N(CC(=O)Nc2ccccc2SC)S(C)(=O)=O)cc1OC,485,-15.7% (inactive),-12% (inactive),65.5%,-4.5% (inactive),102%,-0.468 (inactive),-9.7e-06 (inactive),0.00494 (inactive),19.9% (inactive),19.3% (inactive)
COc1cc(NS(=O)(=O)c2cccc3nsnc23)c(C(=O)O)cc1OC,296,-6% (inactive),-7.8% (inactive),95.9%,5.3% (inactive),136%,-0.575 (inactive),-4.3e-05 (inactive),0.00636 (inactive),14.8% (inactive),17.5% (inactive)
Cc1ccc(S(=O)(=O)N(C)Cc2cc3ccccc3[nH]c2=O)cc1,544,-5% (inactive),12.8% (inactive),99.8%,29.4% (inactive),104%,-0.52 (inactive),-0.000101 (inactive),0.00517 (inactive),8.78% (inactive),70.5% (active)
